Reference: ChEMBL document CHEMBL4038284, “Synthesis of novel quinoline-based 4,5-dihydro-1H-pyrazoles as potential anticancer, antifungal, antibacterial and antiprotozoal agents” (Eur J Med Chem, 2017)
≈ marks a conversion by molar mass, not a printed value.

Legend:
Klebsiella pneumoniae [1] = test: Antibacterial activity against ESBL positive Klebsiella pneumoniae ATCC 700603 after 24 hrs by resazurin dye based microdilution assay; type: functional; conditions: Klebsiella pneumoniae, 700603, 24 h
Outline: (§1)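 MIC taken as the lowest concentration giving visible inhibition and/or by resazurin (1 mg/mL). Gentamicin was the control. Run in duplicate, repeated at least three times.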

Leishmania panamensis = test: Antileshmanial activity against EpiR/GFP fused Leishmania panamensis MHOM/CO/87/UA140 intracellular amastigotes infected in human […] cells after 72 hrs by flow cytometric method; type: functional, cell-based; conditions: MHOM/CO/87/UA140, 72 h
Outline: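 PMA-treated U-937 cells (3 × 10^5 cells/mL) infected with stationary-phase GFP L. panamensis promastigotes (15:1), 3 h at 34 °C, then washed. After 24 h, compounds added at 50, 12.5, 3.125 and 0.78 µg/mL for 72 h at 37 °C. EC50 by Probit; triplicate, two experiments.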

Candida albicans [2] = test: Growth inhibition of Candida albicans ATCC 10231 at 7.8 ug/ml incubated for 48 hrs under dark condition by broth microdilution method relative to control; type: functional; conditions: ATCC 10231, 48 h, read-out: GI
Outline: (§2)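 CLSI M27-A3 broth microdilution in RPMI-1640, DMSO ≤1%. Inoculum 1-5 × 10^3 CFU/mL. Incubated 48 h at 30 °C, dark. % inhibition = 100 − (OD405 test − sterility control)/(OD405 growth control − sterility control), with growth and sterility control wells. Triplicate.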

Staphylococcus aureus [3] = test: Antibacterial activity against methicillin-sensitive Staphylococcus aureus ATCC 25923 after 24 hrs by resazurin dye based microdilution assay; type: functional; conditions: ATCC 25923, 24 h; outline: as §1
Cryptococcus neoformans [4] = test: Growth inhibition of Cryptococcus neoformans ATCC 32264 at 15.62 ug/ml incubated for 48 hrs under dark condition by broth microdilution method relative to control; type: functional; conditions: ATCC 32264, 48 h, read-out: GI; outline: as §2
Candida albicans [5] = test: Growth inhibition of Candida albicans ATCC 10231 at 250 ug/ml incubated for 48 hrs under dark condition by broth microdilution method relative to control; type: functional; conditions: ATCC 10231, 48 h, read-out: GI; outline: as §2
Pseudomonas aeruginosa = test: Antibacterial activity against Pseudomonas aeruginosa ATCC 27853 after 24 hrs by resazurin dye based microdilution assay; type: functional; conditions: ATCC 27853, 24 h; outline: as §1
Candida albicans [6] = test: Growth inhibition of Candida albicans ATCC 10231 at 31.25 ug/ml incubated for 48 hrs under dark condition by broth microdilution method relative to control; type: functional; conditions: ATCC 10231, 48 h, read-out: GI; outline: as §2
Neisseria gonorrhoeae = test: Antibacterial activity against beta lactamase positive Neisseria gonorrhoeae ATCC 31426 by oxidase test; type: functional
Outline: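 Agar dilution MIC on GC agar with 1% isovitalex containing increasing compound concentrations. Plates inoculated with about 1×10^4 CFU (5 µL). MIC is the lowest concentration that inhibited growth, with growth confirmed by oxidase test. Run in duplicate, repeated at least three times.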

Cryptococcus neoformans [7] = test: Growth inhibition of Cryptococcus neoformans ATCC 32264 at 250 ug/ml incubated for 48 hrs under dark condition by broth microdilution method relative to control; type: functional; conditions: ATCC 32264, 48 h, read-out: GI; outline: as §2
Candida albicans [8] = test: Growth inhibition of Candida albicans ATCC 10231 at 15.62 ug/ml incubated for 48 hrs under dark condition by broth microdilution method relative to control; type: functional; conditions: ATCC 10231, 48 h, read-out: GI; outline: as §2
Escherichia coli = test: Antibacterial activity against Escherichia coli ATCC 25922 after 24 hrs by resazurin dye based microdilution assay; type: functional; conditions: ATCC 25922, 24 h; outline: as §1
Cryptococcus neoformans [9] = test: Growth inhibition of Cryptococcus neoformans ATCC 32264 at 62.5 ug/ml incubated for 48 hrs under dark condition by broth microdilution method relative to control; type: functional; conditions: ATCC 32264, 48 h, read-out: GI; outline: as §2
Candida albicans [10] = test: Growth inhibition of Candida albicans ATCC 10231 at 125 ug/ml incubated for 48 hrs under dark condition by broth microdilution method relative to control; type: functional; conditions: ATCC 10231, 48 h, read-out: GI; outline: as §2
Klebsiella pneumoniae [11] = test: Antibacterial activity against carbapenemase positive Klebsiella pneumoniae BAA 1705 after 24 hrs by resazurin dye based microdilution assay; type: functional; conditions: BAA 1705, 24 h; outline: as §1
U-937 = test: Cytotoxicity against human U937 cells after 72 hrs by MTT assay; type: cell-based; conditions: u-937, 72 h
Outline: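 Exponentially growing U-937 at 1 × 10^5 cells/mL in RPMI-1640 with 10% FBS were exposed to 200, 50, 12.5 and 3.125 µg/mL for 72 h at 37 °C, 5% CO2. MTT for 3 h, stopped with isopropanol/SDS, formazan read at 570 nm, blank-corrected. LC50 by Probit from % viability against untreated cells. Triplicate, at least two independent experiments.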

Cryptococcus neoformans [12] = test: Antifungal activity against Cryptococcus neoformans ATCC 32264 incubated for 48 hrs under dark condition by broth microdilution method; type: functional; conditions: ATCC 32264, 48 h
Outline: (§3)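 CLSI M27-A3 broth microdilution in RPMI-1640, DMSO ≤1%, compounds at 250-0.98 µg/mL final. Inoculum 1-5 × 10^3 CFU/mL. Incubated 48 h at 30 °C in a moist dark chamber, read at OD405. MIC80 and MIC50 taken from % inhibition dose-response curves (mean ± SEM, triplicate). Amphotericin B was the positive control.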

Candida albicans [13] = test: Growth inhibition of Candida albicans ATCC 10231 at 3.4 ug/ml incubated for 48 hrs under dark condition by broth microdilution method relative to control; type: functional; conditions: ATCC 10231, 48 h, read-out: GI
Candida albicans [14] = test: Antifungal activity against Candida albicans ATCC 10231 incubated for 48 hrs under dark condition by broth microdilution method; type: functional; conditions: ATCC 10231, 48 h; outline: as §3
Cryptococcus neoformans [15] = test: Growth inhibition of Cryptococcus neoformans ATCC 32264 at 3.4 ug/ml incubated for 48 hrs under dark condition by broth microdilution method relative to control; type: functional; conditions: ATCC 32264, 48 h, read-out: GI
Cryptococcus neoformans [16] = test: Growth inhibition of Cryptococcus neoformans ATCC 32264 at 125 ug/ml incubated for 48 hrs under dark condition by broth microdilution method relative to control; type: functional; conditions: ATCC 32264, 48 h, read-out: GI; outline: as §2
Trypanosoma cruzi = test: Antitrypanosomal activity against Trypanosoma cruzi Tulahuen intracellular amastigote harboring LacZ infected in human U937 cells after 72 hrs by CPRG/Nonidet reagent based spectrophotometric method; type: functional, cell-based; conditions: U-937, 72 h
Outline: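 U-937 cells at 2.5 × 10^5 cells/mL in RPMI-1640 with 10% serum and 0.1 µg/mL PMA were infected with β-galactosidase-transfected Tulahuen epimastigotes at 5 parasites per cell. Infected cells were exposed to 50, 12.5, 3.125 and 0.78 µg/mL for 72 h. CPRG (100 uM) and 0.1% Nonidet P-40 were added for 3 h, read at 570 nm. EC50 by Probit. Triplicate, at least two experiments; benznidazole as reference.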

Cryptococcus neoformans [17] = test: Growth inhibition of Cryptococcus neoformans ATCC 32264 at 7.8 ug/ml incubated for 48 hrs under dark condition by broth microdilution method relative to control; type: functional; conditions: ATCC 32264, 48 h, read-out: GI; outline: as §2
Staphylococcus aureus [18] = test: Antibacterial activity against vancomycin-intermediate Staphylococcus aureus after 24 hrs by resazurin dye based microdilution assay; type: functional; outline: as §1
Candida albicans [19] = test: Growth inhibition of Candida albicans ATCC 10231 at 62.5 ug/ml incubated for 48 hrs under dark condition by broth microdilution method relative to control; type: functional; conditions: ATCC 10231, 48 h, read-out: GI; outline: as §2
Staphylococcus aureus [20] = test: Antibacterial activity against methicillin-resistant Staphylococcus aureus ATCC 43300 after 24 hrs by resazurin dye based microdilution assay; type: functional; conditions: ATCC 43300, 24 h
Outline: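 Broth microdilution in Mueller Hinton broth, inoculum 5 × 10^5 – 8 × 10^5. Compound stocks diluted in MHB with 5% DMSO and 0.1% Tween 80. Incubation 24 h at 35-37 °C. MIC is the lowest concentration with visible growth inhibition and/or by resazurin (1 mg/mL) read-out. Gentamicin as control. Run in duplicate, replicated at least three times.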

Plasmodium falciparum = test: Antiplasmodial activity against chloroquine-sensitive Plasmodium falciparum 3D7 assessed as reduction in parasitic LDH activity after 48 hrs by Malstat reagent based […] method; type: functional; conditions: 3D7, 48 h
Outline: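 Unsynchronized P. falciparum 3D7 at 0.5% parasitemia and 1% hematocrit in RPMI with 3% Albumax II. Exposed to 100, 25, 6.25 and 1.56 µg/mL for 48 h at 37 °C under 90% N2/5% CO2/5% O2. After three freeze-thaw cycles, LDH measured with Malstat and NBT/PES, 1 h in the dark, read at 650 nm. IC50 by Probit; triplicate, ≥2 experiments.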

Cryptococcus neoformans [21] = test: Growth inhibition of Cryptococcus neoformans ATCC 32264 at 31.25 ug/ml incubated for 48 hrs under dark condition by broth microdilution method relative to control; type: functional; conditions: ATCC 32264, 48 h, read-out: GI; outline: as §2

Cc1ccc(C2=NN(C=O)C(c3cccc(Nc4ccnc5cc(Cl)ccc45)c3)C2)cc1 (stereo not given)
MIC (Klebsiella pneumoniae [1]): > 1000 µg/mL | EC50 (Leishmania panamensis): 2.19 µg/mL (≈ 4.97 µM) | inhibition of growth at 7.8 µg/mL (Candida albicans [2]): 13.7% | MIC (Staphylococcus aureus [3]): > 1000 µg/mL | inhibition of growth at 15.62 µg/mL (Cryptococcus neoformans [4]): 43.6% | inhibition of growth at 250 µg/mL (Candida albicans [5]): 48.4% | MIC (Pseudomonas aeruginosa): > 1000 µg/mL | inhibition of growth at 31.25 µg/mL (Candida albicans [6]): 23% | MIC (Neisseria gonorrhoeae): > 1000 µg/mL | inhibition of growth at 250 µg/mL (Cryptococcus neoformans [7]): 76% | inhibition of growth at 15.62 µg/mL (Candida albicans [8]): 22.6% | MIC (Escherichia coli): > 1000 µg/mL | inhibition of growth at 62.5 µg/mL (Cryptococcus neoformans [9]): 44.5% | inhibition of growth at 125 µg/mL (Candida albicans [10]): 28.5% | MIC (Klebsiella pneumoniae [11]): > 1000 µg/mL | LC50 (U-937): 1.3 µg/mL (≈ 2.95 µM) | MIC50 (Cryptococcus neoformans [12]): 125 µg/mL (≈ 283 µM) | MIC80 (Cryptococcus neoformans [12]): ≥ 250 µg/mL | inhibition of growth at 3.4 µg/mL (Candida albicans [13]): 12.7% | MIC50 (Candida albicans [14]): ≥ 250 µg/mL | MIC80 (Candida albicans [14]): ≥ 250 µg/mL | inhibition of growth at 3.4 µg/mL (Cryptococcus neoformans [15]): 24.8% | inhibition of growth at 125 µg/mL (Cryptococcus neoformans [16]): 50.7% | EC50 (Trypanosoma cruzi): 0.96 µg/mL (≈ 2.18 µM) | inhibition of growth at 7.8 µg/mL (Cryptococcus neoformans [17]): 31.1% | MIC (Staphylococcus aureus [18]): > 1000 µg/mL | inhibition of growth at 62.5 µg/mL (Candida albicans [19]): 24.3% | MIC (Staphylococcus aureus [20]): > 1000 µg/mL | EC50 (Plasmodium falciparum): 16.2 µg/mL (≈ 36.7 µM) | inhibition of growth at 31.25 µg/mL (Cryptococcus neoformans [21]): 44.4%
